MBD2 inh: MBD2-methylated oligo binding inhibition; Q9UBB5; TR-FRET, MBD2 binding to methylated oligonucleotide; inhibition, % at 4.4 µM; hit rate 0.31% among 370,000; AID 686964; in the data active = inhibition above about 13%
Target sequence (Q9UBB5 whole entry, looked up): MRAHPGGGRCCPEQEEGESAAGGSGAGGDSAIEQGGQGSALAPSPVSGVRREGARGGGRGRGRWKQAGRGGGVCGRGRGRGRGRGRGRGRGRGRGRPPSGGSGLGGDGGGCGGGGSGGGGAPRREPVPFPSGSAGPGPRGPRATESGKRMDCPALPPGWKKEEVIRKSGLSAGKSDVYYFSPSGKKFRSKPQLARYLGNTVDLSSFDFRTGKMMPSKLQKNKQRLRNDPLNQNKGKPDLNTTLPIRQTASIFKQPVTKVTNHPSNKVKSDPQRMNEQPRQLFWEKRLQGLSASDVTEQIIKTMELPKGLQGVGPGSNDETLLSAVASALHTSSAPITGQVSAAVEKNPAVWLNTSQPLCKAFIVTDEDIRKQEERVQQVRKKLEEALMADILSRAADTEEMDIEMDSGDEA
LEDGF integ inh: blocks HIV-1 LEDGF/p75-dependent DNA integration | hit rate 0.64% among 370,000 | TR-FRET IN-LEDGF/p75 DNA integration, Eu/Cy5 | inhibition, % at 3.7 µM | AID 743269;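 active = inhibition above the screen-wide mean plus 3 SD, cut at about 13% in these data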;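 note: signal is the Cy5 over europium emission ratio at 671 and 618 nm; 0% = plate median of compound wells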
UHRF1 MBD2 ctr: blocks human UHRF1 binding to methylated DNA; Q96T88; inhibition, % at 4.4 µM; UHRF1 binding to methylated oligo, TR-FRET; hit rate 0.75% among 370,000; in the data active = inhibition above about 21%;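 note: UHRF1 SRA domain binding a hemimethylated CpG hairpin DNA probe; 0% = median of test compound wells and 100% = reference inhibitor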
core dimer inh: HCV core protein dimerization inhibition | hit rate 0.33% among 300,000 | inhibition, % at 5 µM | TR-FRET GST/Flag-core106 dimerization, 1536-well;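 active = inhibition above the mean of all tested compounds plus 3 SD, set per screening campaign, cut at about 45% in these data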
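assay system = GST-tagged and Flag-tagged HCV core protein residues 1-106 | controls = unlabelled core106 and no-GST-core106 wells | incubation = compound-protein-antibody incubation 4 h at 22.5 °C | probe or stimulus = Eu donor and XL665 acceptor anti-tag antibodies | read-out = % inhibition based on acceptor/donor emission ratio | signal = TR-FRET 671 and 617 nm emission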
TDP2 inh: TDP2 (human) inhibition, absorbance primary screen | O95551 | recombinant TDP2, T5PNP hydrolysis, p-nitrophenol absorbance 415 nm | inhibition, % at 12.8 µM | hit rate 0.34% among 370,000 | AID 720702;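 active = inhibition above the mean of all tested compounds plus 3 SD, set per campaign, cut at about 25% in these data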;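 note: 0% = DMSO with enzyme and 100% = buffer with substrate but no TDP2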
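Assay system: Recombinant human TDP2 | Quantity: 120 nM TDP2 per well | Incubation: 2 h at 37 °C | Signal: Epi absorbance | Evaluation: Percent inhibition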
* marks the source's active call; other numbers are inactive results; x = not tested or not shown. This is a sample that favours compounds with a hit; in the whole collection about 1.8% have one here.

SMILES	MBD2 inh	LEDGF integ inh	UHRF1 MBD2 ctr	core dimer inh	TDP2 inh
CCN1C(=O)/C(=C/c2ccc3c(c2)CCN3CCCCl)C(=O)NC1=S	-1.5	2.6	-3.5	84.1*	-1.3
O=C1CC=C2C3CC4N(CCC45c4ccccc4N1C25)CC3=CCO (centres undefined)	3.7	0.4	-3.3	x	12.6
CCn1nc(-c2ccccc2)nc2c(=O)n(C)c(=O)nc1-2	x	x	x	48.0*	x
Nc1c2c(nc3sc4c(c13)CCCC4)CCCC2	9.4	1.9	28.8*	2.4	0.3
Nc1c2c(nc3sc4c(c13)CCCC4)CCCCC2	0.4	0.8	0.0	-4.8	-4.2
O=c1[nH]c(=O)n(Cc2ccco2)c(O)c1C=NCc1cccs1	3.2	-0.5	3.4	-1.1	-2.7
C[N+]1=C(N)NC2=C3CCCCC3ONC2C1 (centres undefined)	6.2	6.9	1.7	x	4.2
CCOC(=O)[C@]12Cc3cc(OC)ccc3[C@H]1N(CC(=O)OC)C(=O)c1ccccc12	7.9	9.2	23.6*	x	-6.0
Cc1nc2c(=O)n(C)c(=O)nc-2n(C)n1	16.1*	-24.6	7.2	55.3*	85.6*
O=C1CC=C2C3CC4N(CCC45c4cc(O)c(O)cc4N1C25)CC3=CCBr (centres undefined)	15.3*	62.1*	31.1*	x	6.4
C=CCN(CC#CCO)Cc1ccc(OC)cc1OC	3.6	-2.5	-3.6	x	7.7
CC(=O)c1ccc2c(c1)C1C(Cl)C(Sc3ccccc3[N+](=O)[O-])CC1C(c1ccccc1[N+](=O)[O-])N2 (centres undefined)	-8.8	0.9	-3.5	53.6*	4.7
Brc1ccc2c(c1)-n1nncc1CNC2	1.0	5.4	34.9*	x	-12.7
CC(NC(=O)OC1CC2CCC1(C)C2(C)C)P(=O)(Oc1ccccc1)Oc1ccccc1 (centres undefined)	1.4	-2.8	1.2	x	6.9
COC(=O)C1=C[C@H]([C@@H](C)[C@H](OC)c2ccccc2Br)[C@@H]2[C@H]1c1ccccc1N2C	-3.0	-0.4	-1.5	x	-5.4
O=C(CN1C(=O)[C@@H](Cc2ccc(O)cc2)N=C(c2ccccc2)c2ccccc21)NC1CCCCC1	-3.4	0.2	-1.0	x	1.4
COc1ccc(-c2nc3ccccc3c(=O)n2-c2ccc(OC)cc2)cc1	-4.1	4.2	-0.2	1.2	17.9
Cc1cc(/C=C2\C(=O)NC(=O)N(Cc3ccccc3Cl)C2=O)c(C)n1-c1ccc(C(=O)O)cc1	9.8	9.8	22.1*	11.0	4.8
CCCC(=O)N1c2ccc(Cl)cc2C(c2ccccc2)=NCC1C(=O)NC(C)(C)C (centres undefined)	0.7	5.0	1.2	x	-6.6
O=c1[nH]c(=S)n(Cc2ccco2)c(O)c1C=NCc1cccs1	-0.1	8.0	0.1	54.9*	-2.4
CC(=O)c1ccc2c(c1)C1C(Cl)C(Sc3ccccc3[N+](=O)[O-])CC1C(c1ccccc1)N2 (centres undefined)	-2.3	2.3	-3.1	66.5*	-8.9
COc1ccc([C@@H]2C[C@H]3[C@@H](CN2)CON3C)cc1	0.6	2.8	-3.6	x	-1.6
C=Cc1cc(OC)c2c(c1)c(=O)oc1c2cc(OC)c2c(O)ccc(C3OC(C)C(O)C(C)(O)C3O)c21 (centres undefined)	31.2*	10.2	10.0	x	12.8
N#CCC[C@@H]1CC[C@]2(CCCN(Cc3ccccn3)C2)O1	-4.8	-0.1	4.8	x	0.9
COc1cccc(C(=O)C2CN(C)CC2c2ccc(Cl)cc2)c1 (centres undefined)	2.5	0.9	69.7*	-3.2	3.9
SMILES	MBD2 inh	LEDGF integ inh	UHRF1 MBD2 ctr	core dimer inh	TDP2 inh
CC(C)S(=O)(=O)N1Cc2ccc(Br)cc2-n2nncc2C1	-2.5	-5.7	2.4	x	-4.4
CN1CCCC1C(O)(c1ccccc1)c1ccccc1 (centres undefined)	1.4	0.6	2.4	-4.6	-8.5
CN1CCCC2c3ccccc3CCC21 (centres undefined)	-2.8	-1.0	21.6*	x	-2.5
CCOC(=O)CC[C@@H]1CC[C@]2(CCCN(Cc3cccnc3)C2)O1	-0.6	0.2	-2.9	x	8.9
Cc1ccc(-n2c(C)cc(/C=C3/C(=O)NC(=O)N(Cc4ccco4)C3=O)c2C)cc1	3.2	28.4*	9.5	21.1	0.3
CC(Cc1ccccc1)NCc1ccccc1O (centres undefined)	3.0	-4.3	34.8*	-0.1	6.2
C#CCN[C@H](C)Cc1ccccc1	0.9	-0.4	0.3	1.0	-3.8
